According to ChEMBL document CHEMBL2157983 (Bioorg Med Chem Lett, 2011):

How the values were obtained:
Escherichia coli = test: Activity of Escherichia coli nitroreductase nfsB assessed as NADH oxidation per mg of protein
Outline: (§1)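 Substrate activity reported as the initial velocity of NADH oxidation (nmol/min/mg) with either E. coli nfsB or T. brucei nitroreductase (TbNTR). The reaction was followed by the change in absorbance at 340 nm.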

V79 [1] = test: Antiproliferative activity against Chinese hamster V79 cells assessed as reduction in cell number after 72 hrs; format: cell-based; conditions: Cricetulus griseus, V79, 72 h
Outline: (§2)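 V79 cells carrying vector only served as the control line. The NTR+ line carried a bicistronic construct encoding E. coli nfsB with a puromycin selection marker. Cells were exposed to drug for 72 h. […] The ratio is IC50 in NTR− cells divided by IC50 in NTR+ cells.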

V79 [2] = test: Antiproliferative activity against Chinese hamster V79 cells transfected with Escherichia coli nitroreductase nfsB assessed as reduction in cell number after 72 hrs; format: functional, cell-based; conditions: Cricetulus griseus, V79, 72 h; outline: as §2
V79 [3] = test: Ratio of IC50 for Chinese hamster V79 cells to IC50 for Chinese hamster V79 cells transfected with Escherichia coli nitroreductase nfsB; set-up: species or system Cricetulus griseus; outline: as §2
SK-OV-3 [4] = test: Antiproliferative activity against human SKOV3 cells after 18 hrs assessed as reduction in cell number; format: functional, cell-based; conditions: SK-OV-3, 18 h
Outline: (§3)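 Untransfected parental SKOV3 cells were compared with SKOV3 cells expressing E. coli nfsB. Drug exposure lasted 18 h. […] The ratio is IC50 in NTR− cells divided by IC50 in NTR+ cells.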

SK-OV-3 [5] = test: Antiproliferative activity against human SKOV3 cells transfected with Escherichia coli nitroreductase nfsB assessed as reduction in cell number after 18 hrs; format: functional, cell-based; conditions: SK-OV-3, 18 h; outline: as §3
SK-OV-3 [6] = test: Ratio of IC50 for human SKOV3 cells to IC50 for human SKOV3 cells transfected with Escherichia coli nitroreductase nfsB; format: functional; outline: as §3
Trypanosoma brucei [7] = test: Trypanocidal activity against of Trypanosoma brucei bloodstream trypomastigote forms assessed as inhibition of parasite growth; format: functional, organism-based
Leishmania major = test: Trypanocidal activity against Leishmania major promastigote forms infected in sandfly gut assessed as inhibition of parasite growth; format: functional, organism-based
SK-OV-3 [8] = test: Antiproliferative activity against human SKOV3 cells with mixed population of 25% NTR(+) cells and 75% NTR(-) cells assessed as bystander effect by measuring mixed population of NTR(+) and NTR (-) cells to produce an IC50 midway on log scale between those in either NTR(+) or NTR(-) cells alone after 18 hrs; format: functional
Outline: (§4)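 Drug exposure lasted 18 h. BE50 is the percentage of NTR+ cells in the mix needed to give an IC50 at the log-scale (geometric) midpoint between the IC50s of pure NTR+ and pure NTR− cultures.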

Trypanosoma brucei [9] = test: Ratio of 4-nitrobenzyl phosphoramide mustard IC50 to compound IC50 for Trypanosoma brucei bloodstream trypomastigote forms; format: functional
SK-OV-3 [10] = test: Antiproliferative activity against human SKOV3 cells with mixed population of 25% NTR(+) cells and 75% NTR(-) cells assessed as reduction in cell number after 18 hrs; format: functional, cell-based; conditions: SK-OV-3, 18 h; outline: as §4
Trypanosoma brucei [11] = test: Activity of Trypanosoma brucei NTR assessed as NADH oxidation per mg of protein; outline: as §1

Row | SMILES | Activity (Escherichia coli) [nmol/min] | IC50 (V79 [1]) [µM] | IC50 (V79 [2]) [µM] | Ratio IC50 (V79 [3]) | IC50 (SK-OV-3 [4]) [µM] | IC50 (SK-OV-3 [5]) [µM] | Ratio IC50 (SK-OV-3 [6]) | IC50 (Trypanosoma brucei [7]) [µM] | IC50 (Leishmania major) [µM] | Activity (SK-OV-3 [8]) [%] | Ratio IC50 (Trypanosoma brucei [9]) | IC50 (SK-OV-3 [10]) [µM] | Activity (Trypanosoma brucei [11]) [nmol/min]
1 | COC(=O)c1cc(COP(N)(=O)N(CCCl)CCCl)ccc1[N+](=O)[O-] (centres undefined) | 167 | 69 | 0.1 | 690 | 435 | 0.43 | 1000 |  |  |  |  |  | 
2 | NP(=O)(OCc1ccc([N+](=O)[O-])cc1Cl)N(CCCl)CCCl (centres undefined) |  | 26 | 0.002 | 13100 | 140 | 0.12 | 1120 | 9.14 | 3.1 | 3.2 | 425 | 0.54 | 
3 | Cc1cc(COP(N)(=O)N(CCCl)CCCl)ccc1[N+](=O)[O-] (centres undefined) | 894 | 48 | 0.003 | 16000 | 477 | 0.45 | 1060 | > 10 | > 30 |  |  |  | 158
4 | NP(=O)(OCc1ccc([N+](=O)[O-])c(F)c1)N(CCCl)CCCl (centres undefined) |  | 48 | 0.003 | 16000 | 246 | 0.21 | 1200 | > 10 | 9.05 | 4.2 |  | 0.48 | 1120
5 | COc1cc(COP(N)(=O)N(CCCl)CCCl)ccc1[N+](=O)[O-] (centres undefined) | 2440 | 48 | 0.003 | 16000 | 641 | 0.44 | 1460 | > 10 | > 30 |  |  |  | 0
6 | NC(=O)c1cc(COP(N)(=O)N(CCCl)CCCl)ccc1[N+](=O)[O-] (centres undefined) | 211 | > 100 | 0.03 | >3330 | > 1000 | 6.75 | >150 |  |  |  |  |  | 
7 | NP(=O)(OCc1c(F)cc([N+](=O)[O-])cc1F)N(CCCl)CCCl (centres undefined) |  | 17 | 0.0008 | 20880 | 257 | 0.17 | 1520 | 0.99 | 1.29 | 9.2 | 485 | 1.37 | 1450
8 | NC(=O)Cc1cc([N+](=O)[O-])ccc1COP(N)(=O)N(CCCl)CCCl (centres undefined) |  | > 100 | 0.05 | >2000 | > 100 | 1.1 | >90 |  |  |  |  |  | 
9 | NP(=O)(OCc1ccc([N+](=O)[O-])cc1C(F)(F)F)N(CCCl)CCCl (centres undefined) |  | 50 | 0.004 | 12500 | 172 | 0.31 | 570 | 7.97 | 5.88 | 2.8 |  | 1.01 | 
10 | NP(=O)(OCc1ccccc1[N+](=O)[O-])N(CCCl)CCCl (centres undefined) | 256 | > 100 | 0.18 | >556 | > 1000 | 5.23 | >190 | > 10 | > 30 |  |  |  | 19
11 | NP(=O)(OCc1ccc([N+](=O)[O-])cc1)N(CCCl)CCCl (centres undefined) | 1280 | 59 | 0.0008 | 73750 | 943 | 0.099 | 9520 | > 10 | > 30 | 5.6 |  | 0.98 | 246
12 | NP(=O)(OCc1cccc([N+](=O)[O-])c1)N(CCCl)CCCl (centres undefined) | 683 | > 100 | 0.26 | >385 | 947 | 55 | 17 | > 10 | > 30 |  |  |  | 369
13 | NP(=O)(OCc1ccc([N+](=O)[O-])cc1F)N(CCCl)CCCl (centres undefined) |  | 49 | 0.0004 | 122750 | 266 | 0.08 | 3290 | 9.54 | 4.72 | 3.9 |  | 0.37 | 
14 | NP(=O)(OCc1ccc([N+](=O)[O-])cc1)N(CCBr)CCBr (centres undefined) |  | 6 | 0.0001 | 60000 | 1100 | 0.09 | 12244 |  |  |  |  |  | 
15 | NP(=O)(OCc1ccc([N+](=O)[O-])cn1)N(CCCl)CCCl (centres undefined) |  | 75 | 0.009 | 8333 |  |  |  |  | 8.3 |  |  |  | 
16 | C[C@@H](OP(N)(=O)N(CCCl)CCCl)c1ccc([N+](=O)[O-])cc1 (some centres undefined) | 1400 | 57 | 0.002 | 28500 | > 1000 | 0.28 | >3500 | > 10 | > 30 |  |  |  | 34
17 | C[C@H](OP(N)(=O)N(CCCl)CCCl)c1ccc([N+](=O)[O-])cc1 (some centres undefined) | 916 | 65 | 0.002 | 32500 | > 1000 | 0.49 | >2000 | > 10 | > 30 |  |  |  | 52
18 | NC(=O)c1cc([N+](=O)[O-])ccc1COP(N)(=O)N(CCCl)CCCl (centres undefined) |  | > 100 | 0.04 | >2500 | > 100 | 0.8 | >125 |  |  |  |  |  | 
19 | COc1cc([N+](=O)[O-])ccc1COP(N)(=O)N(CCCl)CCCl (centres undefined) | 6980 | 41 | 0.0005 | 82000 |  |  |  | > 10 | 15.6 |  |  |  | 239
